ZTA DNA inh: blocks Epstein-Barr virus ZTA, an EBNA-1 counter-screen. hit rate 0.15% among 320,000. AID 2234. P03206. ZTA-DNA binding, fluorescence polarization. inhibition, % at 11 µM; in the data active = inhibition above about 33%
proCasp3 act: procaspase-3 (human) activation; P42574; recombinant procaspase-3 D3A, Ac-DEVD-pNA absorbance 405 nm; activation, % at 8.5 µM; hit rate 0.11% among 330,000; AID 463141;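 active = activation above the mean of all tested compounds plus 3 SD, cut at about 21% in these data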
Target sequence (P42574 whole entry D9A/D28A/D175A): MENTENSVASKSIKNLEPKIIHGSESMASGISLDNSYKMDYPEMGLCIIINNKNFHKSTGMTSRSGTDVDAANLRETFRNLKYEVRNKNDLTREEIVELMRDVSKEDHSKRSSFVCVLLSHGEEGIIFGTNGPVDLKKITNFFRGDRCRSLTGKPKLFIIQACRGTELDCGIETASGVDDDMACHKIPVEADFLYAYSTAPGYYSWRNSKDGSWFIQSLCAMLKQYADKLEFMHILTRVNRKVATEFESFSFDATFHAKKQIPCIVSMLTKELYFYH
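Test system: Procaspase-3 D3A mutant, all three cleavage aspartates alanine | Dosing: Single dose, 8.5 µM nominal compound, 0.8% DMSO | Schedule: 1 h preincubation, 2 h reaction | Technique: 405 nm absorbance of p-nitroaniline, reads at 0 and 120 min | Repeats: One well per compound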
procasp7 counter: counter-screen for procaspase-3 activators: activators of human procaspase-7. activation, % at 8.5 µM. P55210. AID 463210. recombinant procaspase-7, Ac-DEVD-pNA absorbance 405 nm; D23A/D198A/D206A triple mutant, cannot self-cleave; scale: DMSO 0, 5 µM enzyme 100. hit rate 0.093% among 330,000;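 active = percent activation above the screen-wide mean plus 3 SD, cut at about 25% in these data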
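Replicates: singlicate. Assay system: Procaspase-7 triple mutant (PC-7 D3A). Signal: 405 nm absorbance of p-nitroaniline. Times: 1 h preincubation, 2 h reaction. Buffer or medium: Zinc-free HEPES pH 7.4 with 300 mM NaCl, 0.01% Triton X-100. Also added: DEVD-pNA substrate. Benchmarks: DMSO wells as 0%, DMSO with 5 µM added PC-7 as 100%.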
GSTO1 inh: blocks human GSTO1 in RBBP9 counter-screen; recombinant GSTO1, activity-based probe fluorescence polarization; inhibition, % at 5.96 µM; hit rate 1.1% among 300,000; AID 1974;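 active = inhibition above the campaign mean inhibition plus 3 SD, cut at about 35% in these data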
Target sequence (P78417 whole entry, looked up): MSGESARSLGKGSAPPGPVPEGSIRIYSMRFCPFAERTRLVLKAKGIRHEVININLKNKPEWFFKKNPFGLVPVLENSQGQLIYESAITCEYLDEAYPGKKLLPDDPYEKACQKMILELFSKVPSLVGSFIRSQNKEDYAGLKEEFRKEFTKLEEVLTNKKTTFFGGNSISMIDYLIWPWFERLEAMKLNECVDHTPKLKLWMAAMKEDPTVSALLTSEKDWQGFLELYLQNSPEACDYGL
Apaf-1 inh: blocks human Apaf-1 apoptosome activity | O14727 | reconstituted apoptosome caspase-3 activity, DEVD-Rh110 fluorescence | inhibition, % at 20 µM | hit rate 0.71% among 330,000 | AID 489030; active = inhibition of at least 40% at 20 µM
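System – cell-free apoptosome with Apaf-1, procaspase-3 and caspase-9 · Buffer or medium – pH 7.5 Hepes buffer with CHAPS, BSA, DTT · Also added – cytochrome c with DEVD-Rh110 · Times – 30 min compound preincubation, 50 min activation, room temperature · Technique – Rh110 fluorescence intensity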
EBNA-1 inh: blocks EBNA-1 binding to DNA; hit rate 0.34% among 300,000; EBNA-1 DNA binding, fluorescence polarization; inhibition, % at 14.8 µM; in the data active = inhibition above about 28%
Apaf-1 inh conf2: confirmation of Apaf-1 inhibitors; shares compounds with Apaf-1 inh; reconstituted apoptosome, caspase-3 DEVD-Rh110 fluorescence; inhibition, % at 20 µM; hit rate 25% among 1,800;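 active = mean inhibition of at least 40% at 20 µM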
Rh110 quench: Rh110 signal interference in Apaf-1 inhibitor counter-screen; shares compounds with Apaf-1 inh; Rh110 fluorescence interference, quenched caspase reaction; activation (fluorescence interference), % at 20 µM; 1,800 tested, under 10 active;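 active = signal rise of 40% or more at 20 µM, treated as a fluorescence artifact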
Fluor interf inh: counter-screen for Apaf-1 inhibitors: fluorescence interference, dose response | shares compounds with Apaf-1 inh | fluorescence interference counterscreen, Apaf-1 assay format | IC50, µM | 460 tested, under 10 active; call rule not given here
Hits are given with their value. Sampled rows, rich in hits. Any-hit rate of the full collection: about 1.8%.

How did COc1ccccc1S(=O)(=O)Nc1ccc2cn[nH]c2c1 do in these assays?
ZTA DNA inh: inactive; proCasp3 act: inactive; procasp7 counter: inactive; GSTO1 inh: inactive; Apaf-1 inh: inactive; EBNA-1 inh: inactive

Results for COC(=O)CCC(=O)OC1(C)C(=O)C=C2C=C(C3CC3)N(C3CCCC3)C=C2C1=O (configuration not stated) ?
ZTA DNA inh: inactive; proCasp3 act: inactive; procasp7 counter: inactive; GSTO1 inh: inactive; Apaf-1 inh: 67.5; EBNA-1 inh: inactive; Apaf-1 inh conf2: inactive; Rh110 quench: inactive

How did CCCCCn1c(NC(=O)c2ccco2)c(S(=O)(=O)c2ccc(C)cc2)c2nc3ccccc3nc21 do in these assays?
ZTA DNA inh: inactive; proCasp3 act: inactive; procasp7 counter: inactive; GSTO1 inh: inactive; Apaf-1 inh: 63; EBNA-1 inh: inactive; Apaf-1 inh conf2: inactive; Rh110 quench: inactive

What do the screens show for `CNC[C@H]1Oc2ccc(NC(=O)C3CCCCC3)cc2CC(=O)N([C@H](C)CO)C[C@@H]1C`?
proCasp3 act: inactive; procasp7 counter: inactive; Apaf-1 inh: inactive

How did COc1ccccc1-c1sc2ccccc2c1-c1ccc(OCCN2CCCCC2)cc1 do in these assays?
proCasp3 act: inactive; procasp7 counter: inactive; Apaf-1 inh: 62.1; Apaf-1 inh conf2: inactive; Rh110 quench: inactive

How did CCN(C[C@H]1N[C@@](C)(C(=O)OC)[C@H]2C(=O)N(C)C(=O)[C@@H]12)S(=O)(=O)c1ccc(OC)cc1 do in these assays?
proCasp3 act: inactive; procasp7 counter: inactive; Apaf-1 inh: inactive

How did O=C(OCC(=O)N1CCN(S(=O)(=O)c2ccc(Cl)cc2)CC1)c1ccc([N+](=O)[O-])o1 do in these assays?
ZTA DNA inh: inactive; proCasp3 act: inactive; procasp7 counter: inactive; GSTO1 inh: inactive; Apaf-1 inh: 69; EBNA-1 inh: inactive; Apaf-1 inh conf2: inactive; Rh110 quench: inactive

What do the screens show for `CC1(C)NC(=O)N(CC(=O)OCC(=O)NC(=O)c2ccccc2)C1=O`?
ZTA DNA inh: inactive; proCasp3 act: inactive; procasp7 counter: inactive; GSTO1 inh: inactive; Apaf-1 inh: inactive; EBNA-1 inh: inactive

What do the screens show for `COc1cccc(C=Nc2ccc(N3CCOCC3)cc2)c1O`?
ZTA DNA inh: inactive; proCasp3 act: inactive; procasp7 counter: inactive; GSTO1 inh: inactive; Apaf-1 inh: inactive; EBNA-1 inh: inactive

Results for COc1ccc(NC(=O)CCNC(=O)Cn2ccc3ccccc3c2=O)cc1Cl ?
ZTA DNA inh: inactive; proCasp3 act: inactive; procasp7 counter: inactive; GSTO1 inh: inactive; Apaf-1 inh: inactive; EBNA-1 inh: inactive

Results for CC1CCN(CCc2nc3cc(NC(=O)COc4ccccc4)ccc3n2C)CC1 ?
ZTA DNA inh: inactive; proCasp3 act: inactive; procasp7 counter: inactive; GSTO1 inh: inactive; Apaf-1 inh: 52; EBNA-1 inh: inactive; Apaf-1 inh conf2: inactive; Rh110 quench: inactive

Results for CCOC(=O)C(=CNc1nc(-c2ccccc2)c(C(=O)Nc2ccc(-c3ccccc3)cc2)s1)C(=O)OCC ?
ZTA DNA inh: inactive; proCasp3 act: inactive; procasp7 counter: inactive; GSTO1 inh: inactive; Apaf-1 inh: inactive; EBNA-1 inh: inactive

Results for C=CCC[C@@H](Cc1ccc(F)cc1)C(=O)OC[C@H]1CCCN1C(=O)[C@@H](CC=C)CC(=O)N[C@H](CO)Cc1ccccc1 ?
proCasp3 act: inactive; procasp7 counter: inactive; Apaf-1 inh: 40; Apaf-1 inh conf2: inactive; Rh110 quench: inactive

Results for Cc1ccc(Cn2ccsc2=NC(=O)COC(=O)c2ccc(NC(=O)CC#N)cc2)cc1 ?
ZTA DNA inh: inactive; proCasp3 act: inactive; procasp7 counter: inactive; GSTO1 inh: inactive; Apaf-1 inh: inactive; EBNA-1 inh: inactive

What do the screens show for `CCOCCCn1c(SCC(=O)Nc2cc(C(C)(C)C)nn2-c2ccccc2)nc2ccccc2c1=O`?
ZTA DNA inh: inactive; proCasp3 act: inactive; procasp7 counter: inactive; GSTO1 inh: inactive; Apaf-1 inh: 40; EBNA-1 inh: inactive; Apaf-1 inh conf2: inactive; Rh110 quench: inactive

How did CCc1cc2c(SCC(=O)N3CC(=O)Nc4ccccc43)ncnc2s1 do in these assays?
ZTA DNA inh: inactive; proCasp3 act: inactive; procasp7 counter: inactive; GSTO1 inh: inactive; Apaf-1 inh: 55.1; EBNA-1 inh: inactive; Apaf-1 inh conf2: inactive; Rh110 quench: inactive

What do the screens show for `CCOc1ccccc1N1CCN(C(=O)c2ccc3nc(N)sc3c2)CC1`?
proCasp3 act: inactive; procasp7 counter: inactive; Apaf-1 inh: inactive

What do the screens show for `O=C(c1ccc([N+](=O)[O-])o1)N(Cc1nnc(-c2ccccc2Cl)o1)C1CC1`?
ZTA DNA inh: inactive; proCasp3 act: inactive; procasp7 counter: inactive; Apaf-1 inh: 51; Apaf-1 inh conf2: 41; Rh110 quench: inactive; Fluor interf inh: inactive

What do the screens show for `COc1ccc(-c2c(-c3ccccc3OC)sc3ccccc23)cc1OC`?
ZTA DNA inh: inactive; proCasp3 act: inactive; procasp7 counter: inactive; GSTO1 inh: inactive; Apaf-1 inh: inactive; EBNA-1 inh: inactive

What do the screens show for `Cc1cc(-n2c(C)cc(C(=O)COc3ccc(F)c(F)c3)c2C)no1`?
ZTA DNA inh: inactive; proCasp3 act: inactive; procasp7 counter: inactive; Apaf-1 inh: inactive

How did CC(C)C(C(=O)O)N1C(=O)/C(=C/C=C/c2ccco2)SC1=S (configuration not stated) do in these assays?
ZTA DNA inh: 99; proCasp3 act: inactive; procasp7 counter: inactive; GSTO1 inh: inactive; Apaf-1 inh: 46; EBNA-1 inh: 42; Apaf-1 inh conf2: 48; Rh110 quench: inactive; Fluor interf inh: inactive

How did COc1ccc(N2CCN(C(=S)Nc3cc(C)cc(C)c3)CC2)cc1 do in these assays?
ZTA DNA inh: inactive; proCasp3 act: inactive; procasp7 counter: inactive; GSTO1 inh: inactive; Apaf-1 inh: inactive; EBNA-1 inh: inactive

Results for O=C(NCC(=O)N1CC=C(c2ccccc2)CC1)c1ccc(F)cc1 ?
proCasp3 act: inactive; procasp7 counter: inactive; Apaf-1 inh: inactive

What do the screens show for `CCCCn1c(NC(C)=O)c(C#N)c2nc3ccccc3nc21`?
ZTA DNA inh: inactive; proCasp3 act: inactive; procasp7 counter: inactive; GSTO1 inh: inactive; Apaf-1 inh: 84; EBNA-1 inh: inactive; Apaf-1 inh conf2: inactive; Rh110 quench: inactive

How did Cc1ccc(C)c2[nH]c(=O)c(C(c3nnnn3Cc3ccco3)N3CCc4ccccc4C3)cc12 (configuration not stated) do in these assays?
ZTA DNA inh: inactive; proCasp3 act: inactive; procasp7 counter: inactive; GSTO1 inh: inactive; Apaf-1 inh: 71; EBNA-1 inh: inactive; Apaf-1 inh conf2: inactive; Rh110 quench: inactive

Screening results deposited in PubChem by several laboratories.
